Series [1] concerns Trichomonas vaginalis. The experiment in a line: Antiprotozoal activity against Trichomonas vaginalis assessed as cidal effect. In kind it is functional.
In series [2] the test system is Staphylococcus aureus. The experiment in a line: Antibacterial activity against Staphylococcus aureus Tour assessed as growth inhibition. In kind it is functional.
Series [3] deals with Trichomonas vaginalis. The experiment in a line: Antiprotozoal activity against Trichomonas vaginalis infected in po dosed mouse. The format is functional.
Series [4] is described as follows: Acute toxicity in po dosed mouse. Conditions: in vivo. In kind it is organism-based. In a few lines:
(§1)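 Mice dosed with the agent. LD50 values were computed by the Litchfield and Wilcoxon method.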

Series [5] concerns Trichomonas vaginalis. Briefly: Ratio of compound ED50 to metronidazole ED50 for Trichomonas vaginalis infected in po dosed mouse. The format is functional.
Series [6] has as its system Trichomonas vaginalis. Briefly: Antiprotozoal activity against Trichomonas vaginalis assessed as static effect. In kind it is functional.
A short description of series [7]: Acute toxicity in ip dosed mouse. In kind it is organism-based. Conditions: in vivo. In a few lines: as §1
The subject of series [8] is Escherichia coli. The experiment in a line: Antibacterial activity against Escherichia coli SKF 12140 assessed as growth inhibition. The format is functional.
In series [9] the test system is Clostridium perfringens. The experiment in a line: Antibacterial activity against Clostridium perfringens ISS 30453 assessed as growth inhibition. In kind it is functional.

Values after ≈ are worked out from the molar mass of the structure shown.

In general, MIC refers to the lowest concentration found to suppress growth. For orientation: ED50 means the dose that gives a 50% effect, or the effect in half of the subjects. Higher therefore signals weaker potency. By LD50 is commonly meant the dose expected to kill half of the subjects tested. A low value points to greater toxicity. As to `Cn1c(C(C)(C)O)cnc1[N+](=O)[O-]`, the MIC in series [1] was 25 µg/mL (≈ 135 µM); in [2] it was 100 µg/mL (≈ 540 µM); in series [6] it was 6.2 µg/mL (≈ 33.5 µM); in series [8], 100 µg/mL (≈ 540 µM); in [9], 25 µg/mL (≈ 135 µM). For the same compound, it took a dose of 2.5 mg/kg to reach the 50% effect level in series [3] (ED50). The LD50 worked out at 698 mg/kg in [4] and 475 mg/kg in series [7]. Further, the “Ratio ED50” value in series [5] is reported as 0.21.

Turning to `Cn1c(C(C)(O)CO)cnc1[N+](=O)[O-]` (stereo unspecified), the MIC in [1] is 20 µg/mL (≈ 99.4 µM); in series [2], above 100 µg/mL; in [6] it was 10 µg/mL (≈ 49.7 µM); in [8], above 100 µg/mL; in [9] it was 5 µg/mL (≈ 24.9 µM). Besides, in series [3], the ED50 was above 80 mg/kg. For the same compound, the LD50 in [4] is above 1000 mg/kg. For the same compound, in series [5], the “Ratio ED50” value is listed as above 8.

Take `COC(C)(C)c1cnc([N+](=O)[O-])n1C`: the minimum inhibitory concentration (MIC) is 50 µg/mL (≈ 251 µM) in series [1]; 100 µg/mL (≈ 502 µM) in series [2]; 6.2 µg/mL (≈ 31.1 µM) in series [6]; above 100 µg/mL in series [8]; 100 µg/mL (≈ 502 µM) in series [9]. The “Ratio ED50” value in [5] was determined as 0.19. In series [7], this compound returned an LD50 of 225 mg/kg.

With `C=C(C)c1cnc([N+](=O)[O-])n1C`, the MIC was 10 µg/mL (≈ 59.8 µM) in series [1]; above 100 µg/mL in series [2]; 2 µg/mL (≈ 12 µM) in series [6]; above 100 µg/mL in [8]; 3.1 µg/mL (≈ 18.5 µM) in series [9]. This compound also showed an ED50 in [3] of 32.5 mg/kg. In addition, the LD50 in series [4] was 350 mg/kg. Besides, in series [5], the “Ratio ED50” value stood at 3.25.

For `Cc1ncc([N+](=O)[O-])n1CCO` [METRONIDAZOLE], the MIC in series [1] is 5 µg/mL (≈ 29.2 µM); in [2], above 300 µg/mL; in [6], 0.5 µg/mL (≈ 2.92 µM); in [8], above 300 µg/mL; in [9], 0.5 µg/mL (≈ 2.92 µM). Besides, the ED50 in series [3] came to 11.5 mg/kg. Also, the “Ratio ED50” value in [5] was 1.

In the case of `CC(C)c1cnc([N+](=O)[O-])n1C`, the MIC in series [1] was 20 µg/mL (≈ 118 µM); in [2] it was above 300 µg/mL; in series [6], 5 µg/mL (≈ 29.6 µM); in [8] it was above 300 µg/mL; in series [9], 5 µg/mL (≈ 29.6 µM). In series [3], this compound returned an ED50 of 2.03 mg/kg. Besides, in [5], the “Ratio ED50” value is listed as 0.17.

For the origin of these results see ChEMBL document CHEMBL3272244, “Synthesis and biological activity of two metabolites of 1-methyl-5-(1-methylethyl)-2-nitro-1 H-imidazole, an antiprotozoal agent” (J Med Chem, 1977).
